Measurements from ChEMBL document CHEMBL5543124, “Lead Compound Development of SRC-3 Inhibitors with Improved Pharmacokinetic Properties and Anticancer Efficacy” (J Med Chem, 2024).

tested on: not listed separately; experiment: Stability in CD-1 mouse plasma at 37.7 micromol/kg,ip administration measured after 22 hrs by LC-MS/MS analysis; assay type: ADME, cell-free; settings: at 37.7 µmol/kg
In short: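 Female CD-1 mice (n=3) dosed i.p. at 37.7 μmol/kg (equimolar across compounds). Blood (20 μL) drawn at 0.25, 5 and 22 h and processed to plasma. Drug levels quantified by LC-MS/MS.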

Row | SMILES | Stability
1 | C/C(=N\Nc1nc2ccccc2n1C)c1ccc(F)cn1 | Stable
2 | C/C(=N\Nc1nc2cc(F)ccc2n1C)c1ccc(F)cn1 | Stable

tested on: not listed separately; experiment: Half life in human liver microsomes at 1 uM incubated for 30 mins in presence of NADPH by LC-MS/MS analysis; assay type: ADME, Microsome; settings: 0.5 h
In short: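 Human liver microsomes (1 mg/mL final) in 100 mM phosphate buffer with or without NADPH; compound at 1 μM final, 37 °C. Samples taken at 0, 5, 10, 20, 30 min (0 and 30 min without NADPH), quenched with cold acetonitrile containing internal standards, analysed by LC-MS/MS; verapamil as control.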

Row | SMILES | t1/2
3 | C/C(=N\Nc1nc2ccccc2n1C)c1ccccn1 | 3 min
4 | C/C(=N\Nc1nc2ccccc2n1C)c1ccc(F)cn1 | 4.93 min
5 | C/C(=N\Nc1nc2cc(F)ccc2n1C)c1ccc(F)cn1 | 5.76 min

tested on: MCF7; experiment: Cytotoxicity against human MCF7 cells assessed as inhibition of cell growth incubated for 72 hrs by MTT assay; assay type: functional, cell-based; settings: MCF7, 72 h

Row | SMILES | IC50
6 | C/C(=N\Oc1nc2ccccc2n1C)c1ccccn1 | > 1000 nM
7 | C/C(=N\N=c1/[nH]c2cc(F)c(F)cc2n1C)c1ccc(-c2cnn(C)c2)cn1 | 6.7 nM
8 | C/C(=N\N=c1/[nH]c2cc(F)c(F)cc2n1C)c1ccc(OCCCS(C)(=O)=O)cn1 | 249 nM
9 | C/C(=N\N=c1/[nH]c2cc(F)c(F)cc2n1C)c1ccc(C(=O)O)cn1 | > 1000 nM
10 | C/C(=N\N=c1/[nH]c2cc(F)c(F)cc2n1C)c1ccncn1 | 10.7 nM
11 | C/C(=N\N=c1/[nH]c2cc(F)c(F)cc2n1C)c1ccccc1 | > 1000 nM
12 | C/C(=N\N=c1n(C)c2ccccc2n1C)c1ccc(F)cn1 | > 1000 nM
13 | C/C(=N\N=c1/[nH]c2cc(F)c(F)cc2n1C)c1cn(C)cn1 | > 1000 nM
14 | Cn1c(NNC(=O)c2ccccn2)nc2ccccc21 | 494 nM
15 | C/C(=N\N=c1/[nH]c2cc(F)c(F)cc2n1C)c1ccc(C(=O)N2CCOCC2)cn1 | 44.7 nM
16 | C/C(=N\N=c1/[nH]c2cc(F)c(F)cc2n1C)c1ccncc1 | > 1000 nM
17 | C/C(=N\N=c1/[nH]c2cc(F)c(F)cc2n1C)c1cccnc1 | > 1000 nM
18 | COC(=O)c1ccc(/C(C)=N/N=c2\[nH]c3cc(F)c(F)cc3n2C)nc1 | 2.9 nM
19 | C/C(=N\N=c1/[nH]c2cc(F)c(F)cc2n1C)c1ccc(C(N)=O)cn1 | 2.7 nM
20 | C/C(=N\Nc1nc2ccccc2n1C)c1ccccn1 | 22 nM
21 | C/C(=N\N=c1/sc2ccccc2n1C)c1ccc(F)cn1 | > 1000 nM
22 | C/C(=N\Nc1nc2ccccc2n1C)c1ccc(F)cn1 | 5.4 nM
23 | Cn1c(N2N=C(c3ccccn3)CC2=O)nc2ccccc21 | > 1000 nM
24 | C/C(=N\N=c1/[nH]c2cc(F)c(F)cc2n1C)c1cocn1 | > 1000 nM
25 | C/C(=N\N=c1/[nH]c2cc(F)c(F)cc2n1C)c1ccc(-c2nnn[nH]2)cn1 | > 1000 nM
26 | C/C(=N\N=c1/[nH]c2cc(F)c(F)cc2n1C)c1ccc(OCCCN2CCOCC2)cn1 | 30.5 nM
27 | C/C(=N\N=c1/[nH]c2cc(F)c(F)cc2n1C)c1ccccn1 | 6.3 nM
28 | C/C(=N\N=c1/[nH]c2cc(F)c(F)cc2n1C)c1cccs1 | > 1000 nM
29 | C/C(=N\Nc1nc2cc(F)ccc2n1C)c1ccc(F)cn1 | 2.5 nM
30 | C/C(=N\N=c1/[nH]c2cc(Cl)c(Cl)cc2n1C)c1ccc(F)cn1 | 18 nM
